Eight compounds from ChEMBL document CHEMBL1152911, “Synthesis and biological activities of a pH-dependently activated water-soluble prodrug of a novel hexacyclic camptothecin analog” (Bioorg Med Chem Lett, 2009) can be followed below.

Each structure is given as a SMILES string. Activity calls are given as the source filed them. The rule behind the calls is not given here.

By solubility is commonly meant the dissolved amount per volume that the medium holds.

Data set [1] in a line: Stability of compound in pH 2 phosphate buffer at room temperature assessed as prodrug remaining after conversion into active drug CH0793076 after 3 hrs. The format is physicochemical. The note with it: pH 2, 3 h.
A short description of data set [2]: Stability of compound in pH 5 phosphate buffer at room temperature assessed as prodrug remaining after conversion into active drug CH0793076 after 3 hrs. The format is physicochemical. The note with it: pH 5, 3 h.
Data set [3] in a line: Stability of compound in pH 7.4 phosphate buffer at room temperature assessed as prodrug remaining after conversion into active drug CH0793076 after 3 hrs. The note with it: pH 7.4, 3 h. Type of data set: physicochemical.
Data set [4] has as its system Plasma. Description: Stability in rat plasma assessed as time required for conversion into active drug CH0793076. Type of data set: ADME, cell-free. The gist of the method: (§1)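 ¹⁴C-labelled prodrug was incubated in plasma of the stated species. Formation of ¹⁴C-labelled active drug was followed over an incubation time course of 0–3 min.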
Data set [5] concerns Plasma. Kind of data set: Stability in mouse plasma assessed as time required for conversion into active drug CH0793076. Type of data set: ADME, cell-free.
For data set [6], the system named is NCI-H460. Description: Antitumor activity against human BCRP-positive NCI-H460 cells xenografted in mouse at MTD of 100 mg/kg, iv administered as bolus once per week for 3 weeks. The format is functional, organism-based. Also noted: dose 100 mg/kg. (In general: Xenograft models place foreign cells or tissue in a host animal.)
The nature of data set [7]: Solubility in water. Type of data set: physicochemical.
In data set [8] the test system is HCT-116. Description: Antitumor activity against human BCRP-negative HCT116 cells xenografted in mouse at MTD of 47 mg/kg, iv administered as bolus once per week for 3 weeks. Type of data set: functional, organism-based. Further details: dose 47 mg/kg.
Data set [9] in a line: Toxicity in mouse administered as bolus iv injection once per week for 3 weeks. Type of data set: organism-based. The conditions noted are these: in vivo.
In data set [10] the test system is Plasma. Description: Stability in monkey plasma assessed as time required for conversion into active drug CH0793076. The format is ADME, cell-free, Macaca mulatta. The note with it: rhesus monkey.
In data set [11] the test system is Plasma. Description: Stability in dog plasma assessed as time required for conversion into active drug CH0793076. The format is ADME, cell-free, Canis lupus familiaris. The gist of the method:
as §1

For data set [12], the system named is NCI-H460. Kind of data set: Antitumor activity against human BCRP-positive NCI-H460 cells xenografted in mouse at MTD of 47 mg/kg, iv administered as bolus once per week for 3 weeks. The format is functional, organism-based. Further details: dose 47 mg/kg.
For data set [13], the system named is HCT-116. Kind of data set: Antitumor activity against human BCRP-negative HCT116 cells xenografted in mouse at MTD of 100 mg/kg, iv administered as bolus once per week for 3 weeks. The format is functional, organism-based. Further details: dose 100 mg/kg.

On to `CCCCCN1C=Nc2cccc3nc4c(c1c23)Cn1c-4cc2c(c1=O)COC(=O)[C@@]2(CC)OC(=O)OCCS(=O)(=O)C[C@H](N)C(=O)OCC.Cl`, for which the results for the Stability in data set [1], in data set [2] and in [3] were 100%, 68% and 43%, respectively.

For the compound `CCCCCN1C=Nc2cccc3nc4c(c1c23)Cn1c-4cc2c(c1=O)COC(=O)[C@@]2(CC)OC(=O)CN(C)C(=O)CN.Cl`, the Stability is recorded as under 1 min in data set [4]; under 1 min in data set [5]; 100% in [1]; 83% in data set [2]; 0% in data set [3]; under 1 min in data set [10]. In data set [11], the Stability is given as under 1 min. Further, the outcome in data set [6], in data set [8], in data set [12] and in data set [13] was Active. For the same compound, the solubility in data set [7] is over 10000 µg/mL. The MTD at 504 h in [9] was 47 mg/kg.

In the case of `CCCCCN1C=Nc2cccc3nc4c(c1c23)Cn1c-4cc2c(c1=O)COC(=O)[C@@]2(CC)OC(=O)CNC(=O)CNC.Cl`, the values for the Stability in [1], in data set [2] and in data set [3] were 100%, 100% and 73%, respectively.

`CCCCCN1C=Nc2cccc3nc4c(c1c23)Cn1c-4cc2c(c1=O)COC(=O)[C@@]2(CC)OC(=O)CN(C)C(=O)C(C)(C)N.Cl`: the Stability is 78% in [1], 0% in data set [2] and 0% in data set [3].

For `CCCCCN1C=Nc2cccc3nc4c(c1c23)Cn1c-4cc2c(c1=O)COC(=O)[C@@]2(CC)OC(=O)OCCS(=O)(=O)CCN.Cl`, the Stability in data set [1] came out at 100%; in data set [2] it was 96%; in [3], 4%.

For the compound `CCCCCN1C=Nc2cccc3nc4c(c1c23)Cn1c-4cc2c(c1=O)COC(=O)[C@@]2(CC)OC(=O)CNC(=O)CN.Cl`, the values for the Stability in data set [2] and in data set [3] were 100% and 47%, respectively.

For `CCCCCN1C=Nc2cccc3nc4c(c1c23)Cn1c-4cc2c(c1=O)COC(=O)[C@@]2(CC)OC(=O)[C@H](C)N(C)C(=O)CN.Cl`, the Stability in data set [1] amounted to 99%; in data set [2], 47%; in [3], 0%.

For `CCCCCN1C=Nc2cccc3nc4c(c1c23)Cn1c-4cc2c(c1=O)COC(=O)[C@@]2(CC)OC(=O)CN(C)C(=O)CNC.Cl`, the Stability in data set [1] is recorded as 95%; in data set [2] it was 83%; in data set [3] it was 0%.
